Measurements from ChEMBL document CHEMBL3352173, “Optimization of pyrrolamide topoisomerase II inhibitors toward identification of an antibacterial clinical candidate (AZD5099)” (J Med Chem, 2014).
Values after ≈ are worked out from the molar mass of the structure shown.

Experiments:
Cytochrome P450 3A4 = Cytochrome P450 3A4 (Homo sapiens, UniProt P08684); test: Inhibition of human CYP3A4 at 50 uM; format: ADME
Cytochrome P450 2C19 = Cytochrome P450 2C19 (Homo sapiens, UniProt P33261); test: Inhibition of human CYP2C19 at 50 uM; format: ADME
Staphylococcus aureus [1] = test: Antimicrobial activity against Staphylococcus aureus ARC516 by broth microdilution/CLSI method; format: functional
[2] = molecular target: T1, ATP-binding cassette sub-family C member 2 (Homo sapiens, UniProt Q92887); test: Stimulation of ATPase activity of human MRP2 assessed as inorganic phosphate
Staphylococcus aureus [3] = test: Antimicrobial activity against 2 times drug resistance selected Staphylococcus aureus ARC2381-2F by broth microdilution/CLSI method; format: functional
Staphylococcus aureus [4] = test: Ratio of MIC for 2 times drug resistance selected Staphylococcus aureus ARC2381-3F to MIC for Staphylococcus aureus ARC2381; format: functional
Enterococcus faecium [5] = test: Antimicrobial activity against Enterococcus faecium by broth microdilution/CLSI method; format: functional
[6] = Clearance in CD1 mouse at 10 mg/kg, iv; format: ADME, organism-based; set-up: dose 10 mg/kg, route intravenous; conditions: in vivo
Staphylococcus aureus [7] = test: Ratio of MIC for 2 times drug resistance selected Staphylococcus aureus ARC2398-1F to MIC for Staphylococcus aureus ARC2398; format: functional
Staphylococcus aureus [8] = test: Antimicrobial activity against Staphylococcus aureus by broth microdilution/CLSI method; format: functional
[9] = molecular target: ATP-binding cassette sub-family C member 2 (Rattus norvegicus, UniProt Q63120); test: Stimulation of ATPase activity of rat Mrp2 assessed as inorganic phosphate
Staphylococcus aureus [10] = test: Antimicrobial activity against Staphylococcus aureus ARC2381 by broth microdilution/CLSI method; format: functional
[11] = Solubility of the compound; format: physicochemical
DNA gyrase subunit B = DNA gyrase subunit B (Staphylococcus aureus, UniProt P0A0K8); test: Inhibition of ATPase activity of Staphylococcus aureus GyrB
Method in brief: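 IC50 was determined against S. aureus GyrB in the routine screening assay. The enzyme concentration limits resolution below 10 nM.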

[12] = Octanol-phosphate buffer distribution coefficient, log D of the compound at pH 7.4 by shake flask method; format: physicochemical
[13] = molecular target: T1, ATP-binding cassette sub-family C member 2; test: Inhibition of ATPase activity of human MRP2 assessed as inorganic phosphate
[14] = Percentage unbound in human plasma; format: ADME, cell-free
Enterococcus faecium [15] = test: Antimicrobial activity against vancomycin-resistant Enterococcus faecium by broth microdilution/CLSI method; format: functional
Staphylococcus aureus [16] = test: Ratio of MIC for 2 times drug resistance selected Staphylococcus aureus ARC2381-2F to MIC for Staphylococcus aureus ARC2381; format: functional
Staphylococcus aureus [17] = test: Ratio of MIC for 2 times drug resistance selected Staphylococcus aureus ARC2398-2F to MIC for Staphylococcus aureus ARC2398; format: functional
Staphylococcus aureus [18] = test: Ratio of MIC for 2 times drug resistance selected Staphylococcus aureus ARC1692-2F to MIC for Staphylococcus aureus ARC1692; format: functional
Escherichia coli = test: Antimicrobial activity against Escherichia coli tolC- by broth microdilution/CLSI method; format: functional; conditions: Escherichia coli; read-out: MIC
Staphylococcus aureus [19] = test: Antimicrobial activity against methicillin, quinolone-resistant Staphylococcus aureus by broth microdilution/CLSI method; format: functional; conditions: Staphylococcus aureus; read-out: MIC
[20] = Bioavailability in Wistar rat at 10 mg/kg, […]; format: ADME, organism-based; conditions: in vivo
Streptococcus pneumoniae = test: Antibacterial activity against Streptococcus pneumoniae by broth microdilution/CLSI method; format: functional; conditions: Streptococcus pneumoniae; read-out: MIC
Staphylococcus aureus [21] = test: Ratio of MIC for 2 times drug resistance selected Staphylococcus aureus ARC516-1F to MIC for Staphylococcus aureus ARC516; format: functional
Staphylococcus aureus [22] = test: Antibacterial activity against methicillin-sensitive Staphylococcus aureus ARC516 infected in ip dosed neutropenic CD1 mouse thigh model assessed as decrease in bacterial viable counts after 24 hrs; format: functional, organism-based; conditions: Thigh muscle
[23] = AUC in methicillin-sensitive Staphylococcus aureus ARC516 infected in neutropenic CD1 mouse thigh model at 30 mg/kg, ip q24; format: ADME, organism-based; set-up: dose 30 mg/kg, route intraperitoneal; conditions: in vivo
[24] = Clearance in rat at 10 mg/kg, iv; format: ADME, organism-based; set-up: dose 10 mg/kg, route intravenous; conditions: in vivo
[25] = Ratio of MIC for methicillin, quinolone-resistant Staphylococcus aureus to fraction unbound in human plasma; format: ADME
Cytochrome P450 2C9 = Cytochrome P450 2C9 (Homo sapiens, UniProt P11712); test: Inhibition of human CYP2C9 at 50 uM; format: ADME
Staphylococcus aureus [26] = test: Ratio of MIC for 2 times drug resistance selected Staphylococcus aureus ARC516-2F to MIC for Staphylococcus aureus ARC516; format: functional

T1 sequence (Q92887 whole entry): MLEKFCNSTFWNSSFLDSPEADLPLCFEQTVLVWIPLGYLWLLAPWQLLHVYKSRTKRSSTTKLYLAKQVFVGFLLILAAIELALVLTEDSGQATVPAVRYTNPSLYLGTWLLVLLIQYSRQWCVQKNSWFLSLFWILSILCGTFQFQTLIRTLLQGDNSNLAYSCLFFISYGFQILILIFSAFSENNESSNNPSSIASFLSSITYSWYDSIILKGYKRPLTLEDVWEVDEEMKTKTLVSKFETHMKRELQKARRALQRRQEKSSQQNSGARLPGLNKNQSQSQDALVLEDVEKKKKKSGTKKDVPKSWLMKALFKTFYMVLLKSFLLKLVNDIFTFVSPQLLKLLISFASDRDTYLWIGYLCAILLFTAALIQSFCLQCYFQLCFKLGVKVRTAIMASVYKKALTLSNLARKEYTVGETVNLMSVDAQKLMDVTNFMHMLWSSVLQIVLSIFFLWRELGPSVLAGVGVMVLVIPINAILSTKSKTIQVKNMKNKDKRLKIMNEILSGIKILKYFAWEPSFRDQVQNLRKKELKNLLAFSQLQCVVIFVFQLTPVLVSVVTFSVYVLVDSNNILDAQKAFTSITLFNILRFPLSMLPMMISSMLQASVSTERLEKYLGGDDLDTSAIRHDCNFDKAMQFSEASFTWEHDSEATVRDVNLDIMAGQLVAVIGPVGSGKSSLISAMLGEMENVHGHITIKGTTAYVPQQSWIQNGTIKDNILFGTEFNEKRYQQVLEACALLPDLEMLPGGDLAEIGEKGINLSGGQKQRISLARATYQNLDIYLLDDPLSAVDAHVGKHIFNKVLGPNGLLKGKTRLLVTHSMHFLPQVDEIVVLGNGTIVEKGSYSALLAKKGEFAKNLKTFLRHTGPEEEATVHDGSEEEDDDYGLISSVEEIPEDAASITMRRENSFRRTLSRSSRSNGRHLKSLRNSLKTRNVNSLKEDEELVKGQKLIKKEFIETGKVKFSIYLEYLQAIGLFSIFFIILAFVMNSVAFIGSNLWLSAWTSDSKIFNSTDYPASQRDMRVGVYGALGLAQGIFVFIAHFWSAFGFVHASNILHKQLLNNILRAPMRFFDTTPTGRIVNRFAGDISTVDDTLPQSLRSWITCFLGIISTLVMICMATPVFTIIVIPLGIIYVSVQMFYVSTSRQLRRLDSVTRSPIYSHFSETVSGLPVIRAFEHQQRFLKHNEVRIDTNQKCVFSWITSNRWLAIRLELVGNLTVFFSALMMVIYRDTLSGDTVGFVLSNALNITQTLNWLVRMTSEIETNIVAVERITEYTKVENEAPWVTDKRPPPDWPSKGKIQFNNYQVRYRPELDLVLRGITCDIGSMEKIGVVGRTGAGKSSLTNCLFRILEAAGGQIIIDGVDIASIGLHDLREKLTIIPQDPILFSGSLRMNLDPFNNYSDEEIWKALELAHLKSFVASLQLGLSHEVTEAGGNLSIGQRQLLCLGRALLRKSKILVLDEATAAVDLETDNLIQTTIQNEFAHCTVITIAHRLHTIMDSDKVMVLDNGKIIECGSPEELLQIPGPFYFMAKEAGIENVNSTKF
Chain of Cytochrome P450 2C9 (P11712 whole entry): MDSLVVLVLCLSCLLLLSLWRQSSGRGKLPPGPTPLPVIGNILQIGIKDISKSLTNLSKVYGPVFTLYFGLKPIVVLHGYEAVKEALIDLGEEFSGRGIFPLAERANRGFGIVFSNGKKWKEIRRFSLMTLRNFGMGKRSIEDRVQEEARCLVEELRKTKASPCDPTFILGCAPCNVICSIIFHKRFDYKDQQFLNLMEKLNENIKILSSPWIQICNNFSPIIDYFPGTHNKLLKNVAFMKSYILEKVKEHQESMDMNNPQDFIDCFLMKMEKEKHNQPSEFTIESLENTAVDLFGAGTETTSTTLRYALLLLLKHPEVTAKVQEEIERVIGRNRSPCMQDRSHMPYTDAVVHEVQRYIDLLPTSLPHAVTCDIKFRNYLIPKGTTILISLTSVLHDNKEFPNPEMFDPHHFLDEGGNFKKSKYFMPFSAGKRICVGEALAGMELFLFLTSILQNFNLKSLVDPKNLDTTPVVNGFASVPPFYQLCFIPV
Chain of Cytochrome P450 2C19 (P33261 whole entry): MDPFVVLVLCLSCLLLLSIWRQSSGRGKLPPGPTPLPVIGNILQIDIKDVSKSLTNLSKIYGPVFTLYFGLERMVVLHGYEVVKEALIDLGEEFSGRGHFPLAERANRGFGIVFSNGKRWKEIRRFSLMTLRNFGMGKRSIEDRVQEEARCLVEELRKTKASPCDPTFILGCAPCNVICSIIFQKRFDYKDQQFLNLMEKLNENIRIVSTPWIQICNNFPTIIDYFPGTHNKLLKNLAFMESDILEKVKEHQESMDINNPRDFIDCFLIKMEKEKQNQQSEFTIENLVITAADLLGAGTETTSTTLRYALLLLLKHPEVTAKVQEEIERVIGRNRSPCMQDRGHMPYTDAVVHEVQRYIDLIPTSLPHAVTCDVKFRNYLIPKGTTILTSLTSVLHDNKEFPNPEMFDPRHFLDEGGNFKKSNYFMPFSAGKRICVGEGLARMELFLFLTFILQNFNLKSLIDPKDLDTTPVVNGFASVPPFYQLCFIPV
Chain of ATP-binding cassette sub-family C member 2 (Rattus norvegicus, UniProt Q63120) (Q63120 whole entry): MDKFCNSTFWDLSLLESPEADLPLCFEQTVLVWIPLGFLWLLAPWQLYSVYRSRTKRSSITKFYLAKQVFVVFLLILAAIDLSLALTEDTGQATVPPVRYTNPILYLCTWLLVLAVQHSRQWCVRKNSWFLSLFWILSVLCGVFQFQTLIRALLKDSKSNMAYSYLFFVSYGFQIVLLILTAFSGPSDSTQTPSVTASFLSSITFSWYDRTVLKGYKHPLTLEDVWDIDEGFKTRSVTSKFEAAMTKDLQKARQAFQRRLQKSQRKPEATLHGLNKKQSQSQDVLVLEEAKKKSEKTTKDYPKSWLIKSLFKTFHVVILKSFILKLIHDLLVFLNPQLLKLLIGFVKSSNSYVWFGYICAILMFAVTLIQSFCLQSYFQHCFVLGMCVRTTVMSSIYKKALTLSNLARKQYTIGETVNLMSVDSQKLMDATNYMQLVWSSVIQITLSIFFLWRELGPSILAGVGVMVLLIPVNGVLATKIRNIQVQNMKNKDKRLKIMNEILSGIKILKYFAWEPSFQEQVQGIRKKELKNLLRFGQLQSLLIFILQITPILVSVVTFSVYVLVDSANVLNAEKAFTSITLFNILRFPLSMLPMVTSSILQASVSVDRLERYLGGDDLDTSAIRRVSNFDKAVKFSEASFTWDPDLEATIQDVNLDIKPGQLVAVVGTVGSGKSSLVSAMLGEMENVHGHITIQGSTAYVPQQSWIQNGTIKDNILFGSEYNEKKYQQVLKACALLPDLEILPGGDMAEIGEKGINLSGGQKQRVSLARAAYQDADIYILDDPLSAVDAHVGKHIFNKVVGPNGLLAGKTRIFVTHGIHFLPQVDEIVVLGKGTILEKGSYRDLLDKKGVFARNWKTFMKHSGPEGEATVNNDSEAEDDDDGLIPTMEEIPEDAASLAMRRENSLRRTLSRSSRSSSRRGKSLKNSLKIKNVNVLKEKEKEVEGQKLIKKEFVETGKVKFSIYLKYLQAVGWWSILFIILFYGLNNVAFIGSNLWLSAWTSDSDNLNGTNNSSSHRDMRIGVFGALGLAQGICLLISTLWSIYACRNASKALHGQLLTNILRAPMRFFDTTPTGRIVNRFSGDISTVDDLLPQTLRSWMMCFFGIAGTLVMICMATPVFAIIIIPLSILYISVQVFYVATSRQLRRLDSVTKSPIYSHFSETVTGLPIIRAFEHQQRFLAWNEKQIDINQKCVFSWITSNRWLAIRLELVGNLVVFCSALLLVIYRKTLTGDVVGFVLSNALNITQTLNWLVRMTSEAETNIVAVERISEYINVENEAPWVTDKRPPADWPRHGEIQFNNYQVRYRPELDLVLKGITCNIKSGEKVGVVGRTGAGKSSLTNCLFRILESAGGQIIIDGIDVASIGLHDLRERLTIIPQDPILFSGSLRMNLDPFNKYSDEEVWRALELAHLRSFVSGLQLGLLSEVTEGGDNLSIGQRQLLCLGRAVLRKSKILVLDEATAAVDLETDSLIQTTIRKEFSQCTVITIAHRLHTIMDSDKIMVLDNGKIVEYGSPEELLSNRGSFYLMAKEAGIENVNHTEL
Chain of Cytochrome P450 3A4 (P08684 whole entry): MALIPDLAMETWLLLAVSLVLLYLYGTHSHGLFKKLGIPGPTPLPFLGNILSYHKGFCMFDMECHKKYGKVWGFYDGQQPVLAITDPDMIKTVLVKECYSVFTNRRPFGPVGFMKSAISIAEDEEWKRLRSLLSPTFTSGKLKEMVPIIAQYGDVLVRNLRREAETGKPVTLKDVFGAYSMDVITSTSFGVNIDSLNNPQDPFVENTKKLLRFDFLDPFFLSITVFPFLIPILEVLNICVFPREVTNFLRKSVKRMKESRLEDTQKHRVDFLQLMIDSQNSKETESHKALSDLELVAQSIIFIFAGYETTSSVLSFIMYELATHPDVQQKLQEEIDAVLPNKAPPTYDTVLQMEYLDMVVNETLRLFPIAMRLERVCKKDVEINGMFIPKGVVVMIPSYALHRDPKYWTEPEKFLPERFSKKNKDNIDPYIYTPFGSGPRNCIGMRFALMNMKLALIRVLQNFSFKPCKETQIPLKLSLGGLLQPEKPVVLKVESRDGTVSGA

In the case of `COC[C@H](C)NC(=O)c1nc(N2CC[C@@H](NC(=O)c3[nH]c(C)c(Cl)c3Cl)[C@@H](OC)C2)sc1C(=O)O` [AZD-5099], the “inhibition (INH)” value (Cytochrome P450 3A4) is reported as “Not Active”, the “inhibition (INH)” value (Cytochrome P450 2C19) is reported as “Not Active” and the MIC (Staphylococcus aureus [1]) is reported as 0.016 µg/mL (≈ 0.0292 µM). It also gave an EC50 [2] greater than 200 µM, an MIC (Staphylococcus aureus [3]) of 0.13 µg/mL (≈ 0.237 µM) and a Ratio (Staphylococcus aureus [4]) of 8. For the same molecule, the MIC90 (Enterococcus faecium [5]) was 0.06 µg/mL (≈ 0.109 µM), the clearance [6] was 10 mL/min/kg and the Ratio (Staphylococcus aureus [7]) was 16. The MIC90 (Staphylococcus aureus [8]) was 0.06 µg/mL (≈ 0.109 µM), the EC50 [9] was greater than 200 µM and the MIC (Staphylococcus aureus [10]) was 0.016 µg/mL (≈ 0.0292 µM). It also gave a solubility [11] of 960 µM (≈ 527 µg/mL), an IC50 (DNA gyrase subunit B) of less than 0.01 µM and a logD [12] of 1.4. For the same molecule, the IC50 [13] was 59 µM, the fraction unbound [14] was 0.025 and the MIC90 (Enterococcus faecium [15]) was 0.06 µg/mL (≈ 0.109 µM). For the same molecule, the Ratio (Staphylococcus aureus [16]) was 8, the Ratio (Staphylococcus aureus [17]) was 16 and the Ratio (Staphylococcus aureus [18]) was 8. For the same molecule, the MIC (Escherichia coli) was 0.94 µg/mL (≈ 1.71 µM), the MIC (Staphylococcus aureus [19]) was 0.057 µg/mL (≈ 0.104 µM) and the bioavailability [20] was 81%. The MIC (Streptococcus pneumoniae) was 0.016 µg/mL (≈ 0.0292 µM), the Ratio (Staphylococcus aureus [21]) was 16 and the inhibition (Staphylococcus aureus [22]) was “Dose-dependent effect”. The AUC [23] was 116 µg·h/mL, the clearance [24] was 14 mL/min/kg and the Ratio [25] was 2.3. For the same molecule, the “inhibition (INH)” value (Cytochrome P450 2C9) was “Not Active” and the Ratio (Staphylococcus aureus [26]) was 16.
